Measured values collected from several papers.
Protocols differ between the studies behind these lines.
Target: Phosphatidylinositol 4-phosphate 5-kinase type-1 gamma (PIP5K1C, Homo sapiens, UniProt O60331)

SMILES	effect on	technique	tested at	remaining binding [%]
N[C@@H]1CCN(c2nccc(-c3cnn4ncccc34)n2)C1	binding		1 µM	81
Cc1nc(C2CCN(C(=O)c3ccc(OC(F)(F)F)cc3N)CC2)c2ncc(N3CCN(C)CC3)cc2n1	cell-free assay	competition with immobilised ligand	1 µM	94
O=C(c1ccc(Nc2ncc(Cl)c(-c3cc4ccccc4s3)n2)cc1)N1CCC(N2CCCC2)CC1	binding	competition with immobilised ligand	1 µM	53
CNC(=O)[C@@H]1CC[C@@H](n2c(-c3ccc4cnccc4c3)nc3ccc(C(=O)NCc4cccc(C(N)=O)c4)cc32)C1	binding	competition with immobilised ligand	1 µM	80
N#CC1(c2ccccn2)CCN(Cc2cc(C(=O)N3CCCC3)c(=O)n3ccccc23)CC1	cell-free assay	competition with immobilised ligand	1 µM	68
c1cncc(-c2cccc(Nc3nccc(NC4CCCCC4)n3)c2)c1	binding	competition with immobilised ligand	10 µM	0
CCN1CCN(Cc2ccc(C(=O)Nc3ccc(C)c(Oc4ccc5c(c4)CC(=O)N5)c3)cc2C(F)(F)F)CC1	binding	competition with immobilised ligand	1 µM	92
CNC(=O)Nc1ccc2c(c1)CC[C@@]21OC(=O)N(CC(=O)N(Cc2ccc(F)cc2)[C@@H](C)C(F)(F)F)C1=O	cell-free assay	competition with immobilised ligand	1 µM	100
FC(F)(F)Oc1cccc(-c2cnc3ccc(-c4ccncc4)nn23)c1	cell-free assay	competition with immobilised ligand	5 µM	47
COc1cccc(CNC(=O)c2nc3scc(COCc4ccc(C(=O)O)cc4)c3c(=O)[nH]2)c1	cell-free assay	competition with immobilised ligand	1 µM	63.7
O=C(c1ccc(Nc2nccc(-c3cc4ccccc4s3)n2)cc1)N1CCC(N2CCCC2)CC1	binding	competition with immobilised ligand	1 µM	13
CC1CCCN1c1nccc(-c2cnn3ncccc23)n1 (stereo not shown)	binding		1 µM	74
COc1ccc2c(c1)O[C@H](c1ccc(OC)c(OC)c1)C[C@@H]2NC(=O)C1(c2ccc3c(c2)OC(F)(F)O3)CC1	cell-free assay	competition with immobilised ligand	1 µM	100
CN(C)c1nccc(-c2cnc3ncccn23)n1	binding		1 µM	100
O=C(NCC1CCOCC1)c1n[nH]cc1NC(=O)c1c(F)cccc1F	binding	competition with immobilised ligand	1 µM	55
C[C@H]1CCN(c2nccc(-c3cnn4ncccc34)n2)C1	binding		1 µM	95
O=C(NCCCN1CCOCC1)c1ccc(Nc2nccc(-c3cc4ccccc4s3)n2)cc1	binding	competition with immobilised ligand	1 µM	2.3
COc1ccnn2ncc(-c3ccnc(N(C)C)n3)c12	binding		1 µM	97
C[C@@H]1CN(c2cc(-c3n[nH]c4ccc(OC5(C)CC5)cc34)ncn2)C[C@H](C)O1	cell-free assay	competition with immobilised ligand	0.1 µM	92
